Converted amounts (≈) assume the structure as drawn. The source made the active and inactive calls. The rule behind the calls is not given here.
Key:
[1] = tested on: Bacillus cereus; assay: Antimicrobial activity against Bacillus cereus at 10 ug/disk after 24 hrs by disk diffusion assay; format: functional
Procedure, shortened: (§1)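 Disc diffusion on 4 mm filter discs. Bacteria are grown overnight in LB at 28 C, then adjusted in saline to 1.0 × 10^5 cfu/ml. The suspension is mixed into top agar over peptone agar plates. Plates are incubated 24 h at 28 C, and growth-inhibition zone diameter is measured. Streptomycin and ampicillin controls are applied from a 1 mg/ml stock. Tests are done in duplicate.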

[2] = tested on: Micrococcus flavus; assay: Antimicrobial activity against Micrococcus flavus at 10 ug/disk after 24 hrs by disk diffusion assay; format: functional; procedure, shortened: as §1
[3] = tested on: Staphylococcus aureus; assay: Antimicrobial activity against Staphylococcus aureus at 10 ug/disk after 24 hrs by disk diffusion assay; format: functional; procedure, shortened: as §1
[4] = tested on: Escherichia coli; assay: Antimicrobial activity against Escherichia coli at 10 ug/disk after 24 hrs by disk diffusion assay; format: functional; procedure, shortened: as §1
[5] = tested on: Pseudomonas aeruginosa; assay: Antimicrobial activity against Pseudomonas aeruginosa at 10 ug/disk after 24 hrs by disk diffusion assay; format: functional; procedure, shortened: as §1
[6] = tested on: Enterobacter cloacae; assay: Antimicrobial activity against Enterobacter cloacae at 10 ug/disk after 24 hrs by disk diffusion assay; format: functional; procedure, shortened: as §1
[7] = tested on: Salmonella typhimurium; assay: Antimicrobial activity against Salmonella Typhimurium at 10 ug/disk after 24 hrs by disk diffusion assay; format: functional, organism-based; conditions: Salmonella enterica subsp. enterica serovar Typhimurium; procedure, shortened: as §1
[8] = tested on: Listeria monocytogenes; assay: Antimicrobial activity against Listeria monocytogenes at 10 ug/disk after 24 hrs by disk diffusion assay; format: functional; procedure, shortened: as §1
[9] = tested on: Bacillus cereus; assay: Antimicrobial activity against Bacillus cereus at 1 umol/disk after 24 hrs by disk diffusion assay; format: functional; procedure, shortened: as §1
[10] = tested on: Micrococcus flavus; assay: Antimicrobial activity against Micrococcus flavus at 1 umol/disk after 24 hrs by disk diffusion assay; format: functional; procedure, shortened: as §1
[11] = tested on: Staphylococcus aureus; assay: Antimicrobial activity against Staphylococcus aureus at 1 umol/disk after 24 hrs by disk diffusion assay; format: functional; procedure, shortened: as §1
[12] = tested on: Escherichia coli; assay: Antimicrobial activity against Escherichia coli at 1 umol/disk after 24 hrs by disk diffusion assay; format: functional; procedure, shortened: as §1
[13] = tested on: Pseudomonas aeruginosa; assay: Antimicrobial activity against Pseudomonas aeruginosa at 1 umol/disk after 24 hrs by disk diffusion assay; format: functional; procedure, shortened: as §1
[14] = tested on: Enterobacter cloacae; assay: Antimicrobial activity against Enterobacter cloacae at 1 umol/disk after 24 hrs by disk diffusion assay; format: functional; procedure, shortened: as §1
[15] = tested on: Salmonella typhimurium; assay: Antimicrobial activity against Salmonella Typhimurium at 1 umol/disk after 24 hrs by disk diffusion assay; format: functional, organism-based; conditions: Salmonella enterica subsp. enterica serovar Typhimurium; procedure, shortened: as §1
[16] = tested on: Listeria monocytogenes; assay: Antimicrobial activity against Listeria monocytogenes at 1 umol/disk after 24 hrs by disk diffusion assay; format: functional; procedure, shortened: as §1
[17] = tested on: Bacillus cereus; assay: Antimicrobial activity against Bacillus cereus at 1 umol/spot after 18 hrs by TLC-bioautographic method; format: functional
Procedure, shortened: (§2)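 TLC bioautography. Samples are spotted on silica gel TLC plates, then sprayed with bacteria (1.0 × 10^5 cfu/ml) in tryptic soy broth. Plates are incubated 18 h at 37 C and sprayed with 3% aqueous p-iodonitrotetrazolium violet. After a further 3 h, growth is stopped with 70% EtOH. White zones on a pink background are scored as inhibition-zone diameter with standard errors.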

[18] = tested on: Micrococcus flavus; assay: Antimicrobial activity against Micrococcus flavus at 1 umol/spot after 18 hrs by TLC-bioautographic method; format: functional; procedure, shortened: as §2
[19] = tested on: Staphylococcus aureus; assay: Antimicrobial activity against Staphylococcus aureus at 1 umol/spot after 18 hrs by TLC-bioautographic method; format: functional; procedure, shortened: as §2
[20] = tested on: Escherichia coli; assay: Antimicrobial activity against Escherichia coli at 1 umol/spot after 18 hrs by TLC-bioautographic method; format: functional; procedure, shortened: as §2
[21] = tested on: Pseudomonas aeruginosa; assay: Antimicrobial activity against Pseudomonas aeruginosa at 1 umol/spot after 18 hrs by TLC-bioautographic method; format: functional; procedure, shortened: as §2
[22] = tested on: Enterobacter cloacae; assay: Antimicrobial activity against Enterobacter cloacae at 1 umol/spot after 18 hrs by TLC-bioautographic method; format: functional; procedure, shortened: as §2
[23] = tested on: Salmonella typhimurium; assay: Antimicrobial activity against Salmonella Typhimurium at 1 umol/spot after 18 hrs by TLC-bioautographic method; format: functional, Salmonella enterica subsp. enterica serovar Typhimurium; procedure, shortened: as §2
[24] = tested on: Listeria monocytogenes; assay: Antimicrobial activity against Listeria monocytogenes at 1 umol/spot after 18 hrs by TLC-bioautographic method; format: functional; procedure, shortened: as §2
[25] = tested on: Bacillus cereus; assay: Antimicrobial activity against Bacillus cereus after 24 hrs by microdilution technique; format: functional
Procedure, shortened: (§3)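 Broth microdilution in LB medium. Inoculum is 1.0 × 10^4 cfu per well, from a saline-adjusted suspension of 1.0 × 10^5 cfu/ml. Compounds are dissolved in DMSO. Incubated 24 h at 28 C. MIC is the lowest concentration with no visible growth under a binocular microscope. MBC is read by subculture into fresh broth for 72 h, with no growth taken as 99.5% kill. OD is read at 655 nm.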

[26] = tested on: Micrococcus flavus; assay: Antimicrobial activity against Micrococcus flavus after 24 hrs by microdilution technique; format: functional; procedure, shortened: as §3
[27] = tested on: Staphylococcus aureus; assay: Antimicrobial activity against Staphylococcus aureus after 24 hrs by microdilution technique; format: functional; procedure, shortened: as §3
[28] = tested on: Escherichia coli; assay: Antimicrobial activity against Escherichia coli after 24 hrs by microdilution technique; format: functional; procedure, shortened: as §3
[29] = tested on: Pseudomonas aeruginosa; assay: Antimicrobial activity against Pseudomonas aeruginosa after 24 hrs by microdilution technique; format: functional; procedure, shortened: as §3
[30] = tested on: Enterobacter cloacae; assay: Antimicrobial activity against Enterobacter cloacae after 24 hrs by microdilution technique; format: functional; procedure, shortened: as §3
[31] = tested on: Salmonella typhimurium; assay: Antimicrobial activity against Salmonella Typhimurium after 24 hrs by microdilution technique; format: functional, Salmonella enterica subsp. enterica serovar Typhimurium; conditions: Salmonella enterica; procedure, shortened: as §3
[32] = tested on: Listeria monocytogenes; assay: Antimicrobial activity against Listeria monocytogenes after 24 hrs by microdilution technique; format: functional; procedure, shortened: as §3

Row | Compound | inhibition zone (IZ) [1] | inhibition zone (IZ) [3] | inhibition zone (IZ) [5] | inhibition zone (IZ) [6] | inhibition zone (IZ) [7] | inhibition zone (IZ) [8] | inhibition zone (IZ) [9] | inhibition zone (IZ) [10] | inhibition zone (IZ) [11] | inhibition zone (IZ) [12] | inhibition zone (IZ) [13] | inhibition zone (IZ) [14] | inhibition zone (IZ) [15] | inhibition zone (IZ) [16] | inhibition zone (IZ) [17] | inhibition zone (IZ) [18] [millimeter] | inhibition zone (IZ) [19] | inhibition zone (IZ) [20] | inhibition zone (IZ) [21] | inhibition zone (IZ) [22] [millimeter] | other results
1 | N#Cc1c(-c2cccs2)cc(-c2ccc(Nc3nc(Nc4ccccc4)nc(Nc4ccccc4)n3)cc2)nc1N | inactive | inactive | inactive | inactive | inactive | inactive | inactive | 0.04 millimeter | inactive | inactive | inactive | inactive | inactive | inactive | inactive | 0.08 | inactive | 0.06 millimeter | inactive | 0.08 | zone of inhibition at 10 µg/disc ([2]; read-out: IZ): 7 mm; inhibition zone (IZ) [4]: inactive; inhibition zone (IZ) [23]: 0.07 millimeter; inhibition zone (IZ) [24]: 0.09 millimeter; MBC [25]: 90 µM (≈ 49.8 µg/mL); MIC [25]: 45 µM (≈ 24.9 µg/mL); MBC [26]: 90 µM (≈ 49.8 µg/mL); MIC [26]: 45 µM (≈ 24.9 µg/mL); MBC [27]: 180 µM (≈ 99.7 µg/mL); MIC [27]: 90 µM (≈ 49.8 µg/mL); MBC [28]: 90 µM (≈ 49.8 µg/mL); MIC [28]: 45 µM (≈ 24.9 µg/mL); MBC [29]: 180 µM (≈ 99.7 µg/mL); MIC [29]: 90 µM (≈ 49.8 µg/mL); MBC [30]: 180 µM (≈ 99.7 µg/mL); MIC [30]: 90 µM (≈ 49.8 µg/mL); MBC [31]: 90 µM (≈ 49.8 µg/mL); MIC [31]: 45 µM (≈ 24.9 µg/mL); MBC [32]: 360 µM (≈ 199 µg/mL); MIC [32]: 180 µM (≈ 99.7 µg/mL)
2 | O=C(/C=C/c1ccc([N+](=O)[O-])cc1)c1ccc(Nc2nc(Nc3ccccc3)nc(Nc3ccccc3)n2)cc1 | inactive | inactive | inactive | inactive | inactive | inactive | inactive | inactive | inactive | 0.03 millimeter | inactive | inactive | inactive | inactive | inactive | 0.05 | inactive | inactive | inactive | 0.09 | inhibition zone (IZ) [2]: inactive; zone of inhibition at 10 µg/disc ([4]; read-out: IZ): 6 mm; inhibition zone (IZ) [23]: 0.08 millimeter; inhibition zone (IZ) [24]: 0.07 millimeter; MBC [25]: 378 µM (≈ 200 µg/mL); MIC [25]: 189 µM (≈ 100 µg/mL); MBC [26]: 378 µM (≈ 200 µg/mL); MIC [26]: 189 µM (≈ 100 µg/mL); MBC [27]: 756 µM (≈ 400 µg/mL); MIC [27]: 378 µM (≈ 200 µg/mL); MBC [28]: 378 µM (≈ 200 µg/mL); MIC [28]: 189 µM (≈ 100 µg/mL); MBC [29]: 756 µM (≈ 400 µg/mL); MIC [29]: 378 µM (≈ 200 µg/mL); MBC [30]: 378 µM (≈ 200 µg/mL); MIC [30]: 189 µM (≈ 100 µg/mL); MBC [31]: 756 µM (≈ 400 µg/mL); MIC [31]: 378 µM (≈ 200 µg/mL); MBC [32]: 756 µM (≈ 400 µg/mL); MIC [32]: 378 µM (≈ 200 µg/mL)
